Measured values from ChEMBL document CHEMBL3407339, “A novel series of thiazolyl-pyrazoline derivatives: synthesis and evaluation of antifungal activity, cytotoxicity and genotoxicity” (Eur J Med Chem, 2015).
Values after ≈ are worked out from the molar mass of the structure shown.

Experiments:
Aspergillus flavus = experiment: Antifungal activity against Aspergillus flavus NRRL 980 after 72 hrs by broth microdilution assay; type: functional; conditions: NRRL 980, 72 h
Outline: (§1)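 Compounds dissolved in DMSO, diluted in sterile distilled water from 4 to 0.0039 mg/mL. Molds grown on PDA at 25 °C for 5 days, suspended in double-strength PDB at 10⁵ spores/mL. Incubated at 25 °C for 72 h; mycelial growth read under stereo microscope. MIC = lowest concentration inhibiting visible growth. Ketoconazole reference.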

Salmonella typhimurium [1] = experiment: Mutagenicity in Salmonella typhimurium TA100 at 2.5 mg/ml after 48 hrs by AMES MPF assay in absence of Sprague-Dawley rat liver microsomal S9 fraction relative to baseline; type: toxicity, organism-based; conditions: salmonella enterica subsp. enterica serovar typhimurium
Outline: (§2)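 Ames MPF fluctuation test with TA98/TA100. Overnight cultures (37 °C, 14–16 h) mixed with exposure medium; ±Aroclor-1254-induced rat liver S9 (final 4.5% v/v). Compounds in DMSO, 0.156–5 mg/mL. 90 min exposure at 37 °C, then indicator medium; 48 wells per concentration, 48 h at 37 °C, in triplicate. Yellow wells counted; fold induction over baseline (mean + 1 SD of zero-dose control).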

A549 = experiment: Antiproliferative activity against human A549 cells after 24 hrs by XTT assay; type: functional, cell-based; conditions: A549, 24 h
Outline: (§3)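 A549 cells in RPMI and NIH/3T3 cells in DMEM, each with fetal calf serum, antibiotics and 7.5% NaHCO₃, at 37 °C, 5% CO₂. Seeded at 20,000 cells/well, 24 h, then compounds added in medium at 500–3.9 doses (final DMSO <0.1%) for 24 h. XTT read after 3 h at 480 nm (ref 680 nm). IC₅₀ by non-linear regression; triplicates; cisplatin control.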

Salmonella typhimurium [2] = experiment: Mutagenicity in Salmonella typhimurium TA100 at 0.625 mg/ml after 48 hrs by AMES MPF assay in presence of Sprague-Dawley rat liver microsomal S9 fraction relative to baseline; type: toxicity, organism-based; conditions: salmonella enterica subsp. enterica serovar typhimurium; outline: as §2
Salmonella typhimurium [3] = experiment: Mutagenicity in Salmonella typhimurium TA98 at 5 mg/ml after 48 hrs by AMES MPF assay in absence of Sprague-Dawley rat liver microsomal S9 fraction relative to baseline; type: toxicity, organism-based; conditions: salmonella enterica subsp. enterica serovar typhimurium; outline: as §2
Salmonella typhimurium [4] = experiment: Mutagenicity in Salmonella typhimurium TA98 at 0.3125 mg/ml after 48 hrs by AMES MPF assay in absence of Sprague-Dawley rat liver microsomal S9 fraction relative to baseline; type: toxicity, organism-based; conditions: salmonella enterica subsp. enterica serovar typhimurium; outline: as §2
Salmonella typhimurium [5] = experiment: Mutagenicity in Salmonella typhimurium TA98 at 1.25 mg/ml after 48 hrs by AMES MPF assay in presence of Sprague-Dawley rat liver microsomal S9 fraction relative to baseline; type: toxicity, organism-based; conditions: salmonella enterica subsp. enterica serovar typhimurium; outline: as §2
[6] = Cytotoxicity against mouse NIH/3T3 cells after 24 hrs by XTT assay; type: cell-based; conditions: NIH3T3, 24 h; outline: as §3
Salmonella typhimurium [7] = experiment: Mutagenicity in Salmonella typhimurium TA100 at 1.25 mg/ml after 48 hrs by AMES MPF assay in presence of Sprague-Dawley rat liver microsomal S9 fraction relative to baseline; type: toxicity, organism-based; conditions: salmonella enterica subsp. enterica serovar typhimurium; outline: as §2
Salmonella typhimurium [8] = experiment: Mutagenicity in Salmonella typhimurium TA98 at 0.156 mg/ml after 48 hrs by AMES MPF assay in presence of Sprague-Dawley rat liver microsomal S9 fraction relative to baseline; type: toxicity, organism-based; conditions: salmonella enterica subsp. enterica serovar typhimurium; outline: as §2
Salmonella typhimurium [9] = experiment: Mutagenicity in Salmonella typhimurium TA98 at 2.5 mg/ml after 48 hrs by AMES MPF assay in absence of Sprague-Dawley rat liver microsomal S9 fraction relative to baseline; type: toxicity, organism-based; conditions: salmonella enterica subsp. enterica serovar typhimurium; outline: as §2
Salmonella typhimurium [10] = experiment: Mutagenicity in Salmonella typhimurium TA98 at 5 mg/ml after 48 hrs by AMES MPF assay in presence of Sprague-Dawley rat liver microsomal S9 fraction relative to baseline; type: toxicity, organism-based; conditions: salmonella enterica subsp. enterica serovar typhimurium; outline: as §2
Salmonella typhimurium [11] = experiment: Mutagenicity in Salmonella typhimurium TA98 at 2.5 mg/ml after 48 hrs by AMES MPF assay in presence of Sprague-Dawley rat liver microsomal S9 fraction relative to baseline; type: toxicity, organism-based; conditions: salmonella enterica subsp. enterica serovar typhimurium; outline: as §2
Salmonella typhimurium [12] = experiment: Mutagenicity in Salmonella typhimurium TA100 at 5 mg/ml after 48 hrs by AMES MPF assay in presence of Sprague-Dawley rat liver microsomal S9 fraction relative to baseline; type: toxicity, organism-based; conditions: salmonella enterica subsp. enterica serovar typhimurium; outline: as §2
Aspergillus parasiticus = experiment: Antifungal activity against Aspergillus parasiticus NRRL 465 after 72 hrs by broth microdilution assay; type: functional; conditions: NRRL 465, 72 h; outline: as §1
Candida parapsilosis = experiment: Antifungal activity against Candida parapsilosis NRLL Y 12696 after 48 hrs by broth microdilution assay; type: functional; conditions: Lodderomyces parapsilosis, NRLL Y 12696, 48 h
Outline: (§4)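 Broth microdilution of DMSO stocks serially diluted in sterile water (4 to 0.0039 mg/mL). Yeasts grown on SDA at 37 °C for 24 h, suspended in double-strength PDB at 10⁵ spores/mL. Incubated at 37 °C for 48 h, then sprayed with 0.5% aqueous TTC. MIC = lowest concentration inhibiting visible growth. Ketoconazole reference.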

Candida albicans = experiment: Antifungal activity against Candida albicans ATCC 90028 after 48 hrs by broth microdilution assay; type: functional; conditions: ATCC 90028, 48 h; outline: as §4
Salmonella typhimurium [13] = experiment: Mutagenicity in Salmonella typhimurium TA98 at 0.625 mg/ml after 48 hrs by AMES MPF assay in absence of Sprague-Dawley rat liver microsomal S9 fraction relative to baseline; type: toxicity, organism-based; conditions: salmonella enterica subsp. enterica serovar typhimurium; outline: as §2
Salmonella typhimurium [14] = experiment: Mutagenicity in Salmonella typhimurium TA100 at 5 mg/ml after 48 hrs by AMES MPF assay in absence of Sprague-Dawley rat liver microsomal S9 fraction relative to baseline; type: toxicity, organism-based; conditions: salmonella enterica subsp. enterica serovar typhimurium; outline: as §2
Salmonella typhimurium [15] = experiment: Mutagenicity in Salmonella typhimurium TA100 at 2.5 mg/ml after 48 hrs by AMES MPF assay in presence of Sprague-Dawley rat liver microsomal S9 fraction relative to baseline; type: toxicity, organism-based; conditions: salmonella enterica subsp. enterica serovar typhimurium; outline: as §2
Aspergillus niger = experiment: Antifungal activity against Aspergillus niger ATCC 1094 after 72 hrs by broth microdilution assay; type: functional; conditions: ATCC 1094, 72 h; outline: as §1
Candida tropicalis = experiment: Antifungal activity against Candida tropicalis NRLL Y 12968 after 48 hrs by broth microdilution assay; type: functional; conditions: NRLL Y 12968, 48 h; outline: as §4
Fusarium solani = experiment: Antifungal activity against Fusarium solani NRRL 13414 after 72 hrs by broth microdilution assay; type: functional; conditions: NRRL 13414, 72 h; outline: as §1
[Candida] zeylanoides = Antifungal activity against Candida zeylanoides NRLL Y 1774 after 48 hrs by broth microdilution assay; type: functional; conditions: Dujonia zeylanoides, NRLL Y 1774, 48 h; outline: as §4
Salmonella typhimurium [16] = experiment: Mutagenicity in Salmonella typhimurium TA100 at 0.156 mg/ml after 48 hrs by AMES MPF assay in absence of Sprague-Dawley rat liver microsomal S9 fraction relative to baseline; type: toxicity, organism-based; conditions: salmonella enterica subsp. enterica serovar typhimurium; outline: as §2
Salmonella typhimurium [17] = experiment: Mutagenicity in Salmonella typhimurium TA100 at 0.3125 mg/ml after 48 hrs by AMES MPF assay in presence of Sprague-Dawley rat liver microsomal S9 fraction relative to baseline; type: toxicity, organism-based; conditions: salmonella enterica subsp. enterica serovar typhimurium; outline: as §2
Pichia kudriavzevii = experiment: Antifungal activity against Candida krusei NRLL Y 7179 after 48 hrs by broth microdilution assay; type: functional; conditions: NRLL Y 7179, 48 h; outline: as §4
Salmonella typhimurium [18] = experiment: Mutagenicity in Salmonella typhimurium TA100 at 0.156 mg/ml after 48 hrs by AMES MPF assay in presence of Sprague-Dawley rat liver microsomal S9 fraction relative to baseline; type: toxicity, organism-based; conditions: salmonella enterica subsp. enterica serovar typhimurium; outline: as §2
Salmonella typhimurium [19] = experiment: Mutagenicity in Salmonella typhimurium TA100 at 1.25 mg/ml after 48 hrs by AMES MPF assay in absence of Sprague-Dawley rat liver microsomal S9 fraction relative to baseline; type: toxicity, organism-based; conditions: salmonella enterica subsp. enterica serovar typhimurium; outline: as §2
Nakaseomyces glabratus = experiment: Antifungal activity against Candida glabrata clinical isolate after 48 hrs by broth microdilution assay; type: functional; outline: as §4
Salmonella typhimurium [20] = experiment: Mutagenicity in Salmonella typhimurium TA98 at 0.156 mg/ml after 48 hrs by AMES MPF assay in absence of Sprague-Dawley rat liver microsomal S9 fraction relative to baseline; type: toxicity, organism-based; conditions: salmonella enterica subsp. enterica serovar typhimurium; outline: as §2
Salmonella typhimurium [21] = experiment: Mutagenicity in Salmonella typhimurium TA98 at 0.3125 mg/ml after 48 hrs by AMES MPF assay in presence of Sprague-Dawley rat liver microsomal S9 fraction relative to baseline; type: toxicity, organism-based; conditions: salmonella enterica subsp. enterica serovar typhimurium; outline: as §2
Salmonella typhimurium [22] = experiment: Mutagenicity in Salmonella typhimurium TA98 at 1.25 mg/ml after 48 hrs by AMES MPF assay in absence of Sprague-Dawley rat liver microsomal S9 fraction relative to baseline; type: toxicity, organism-based; conditions: salmonella enterica subsp. enterica serovar typhimurium; outline: as §2
Salmonella typhimurium [23] = experiment: Mutagenicity in Salmonella typhimurium TA98 at 0.625 mg/ml after 48 hrs by AMES MPF assay in presence of Sprague-Dawley rat liver microsomal S9 fraction relative to baseline; type: toxicity, organism-based; conditions: salmonella enterica subsp. enterica serovar typhimurium; outline: as §2
Salmonella typhimurium [24] = experiment: Mutagenicity in Salmonella typhimurium TA100 at 0.3125 mg/ml after 48 hrs by AMES MPF assay in absence of Sprague-Dawley rat liver microsomal S9 fraction relative to baseline; type: toxicity, organism-based; conditions: salmonella enterica subsp. enterica serovar typhimurium; outline: as §2
Salmonella typhimurium [25] = experiment: Mutagenicity in Salmonella typhimurium TA100 at 0.625 mg/ml after 48 hrs by AMES MPF assay in absence of Sprague-Dawley rat liver microsomal S9 fraction relative to baseline; type: toxicity, organism-based; conditions: salmonella enterica subsp. enterica serovar typhimurium; outline: as §2

SMILES: Cc1ccc(C2=NN(c3nc(-c4ccc(C#N)cc4)cs3)C(c3ccc(F)cc3)C2)s1 (stereo unspecified)
- MIC (Aspergillus flavus): 125 µg/mL (≈ 281 µM)
- fold change (FC) (Salmonella typhimurium [1]): 0.31
- IC50 (A549): 322 µg/mL (≈ 724 µM)
- fold change (FC) (Salmonella typhimurium [2]): 0.86
- fold change (FC) (Salmonella typhimurium [3]): 1.33
- fold change (FC) (Salmonella typhimurium [4]): 1.56
- fold change (FC) (Salmonella typhimurium [5]): 0.44
- IC50 [6]: 250 µg/mL (≈ 562 µM)
- fold change (FC) (Salmonella typhimurium [7]): 0.7
- fold change (FC) (Salmonella typhimurium [8]): 0.27
- fold change (FC) (Salmonella typhimurium [9]): 1.56
- fold change (FC) (Salmonella typhimurium [10]): 1.16
- fold change (FC) (Salmonella typhimurium [11]): 0.89
- fold change (FC) (Salmonella typhimurium [12]): 1.01
- MIC (Aspergillus parasiticus): 250 µg/mL (≈ 562 µM)
- MIC (Candida parapsilosis): 250 µg/mL (≈ 562 µM)
- MIC (Candida albicans): 250 µg/mL (≈ 562 µM)
- fold change (FC) (Salmonella typhimurium [13]): 1.11
- fold change (FC) (Salmonella typhimurium [14]): 0.8
- fold change (FC) (Salmonella typhimurium [15]): 0.55
- MIC (Aspergillus niger): 250 µg/mL (≈ 562 µM)
- MIC (Candida tropicalis): 250 µg/mL (≈ 562 µM)
- MIC (Fusarium solani): 250 µg/mL (≈ 562 µM)
- MIC ([Candida] zeylanoides): 250 µg/mL (≈ 562 µM)
- fold change (FC) (Salmonella typhimurium [16]): 0.8
- fold change (FC) (Salmonella typhimurium [17]): 0.94
- MIC (Pichia kudriavzevii): 250 µg/mL (≈ 562 µM)
- fold change (FC) (Salmonella typhimurium [18]): 1.01
- fold change (FC) (Salmonella typhimurium [19]): 0.31
- MIC (Nakaseomyces glabratus): 125 µg/mL (≈ 281 µM)
- fold change (FC) (Salmonella typhimurium [20]): 1.78
- fold change (FC) (Salmonella typhimurium [21]): 0.18
- fold change (FC) (Salmonella typhimurium [22]): 1.11
- fold change (FC) (Salmonella typhimurium [23]): 1.07
- fold change (FC) (Salmonella typhimurium [24]): 0.74
- fold change (FC) (Salmonella typhimurium [25]): 0.74
